Laboratory results reported in ChEMBL document CHEMBL1126705, “16 beta-([18F]fluoro)estrogens: systematic investigation of a new series of fluorine-18-labeled estrogens as potential imaging agents for estrogen-receptor-positive breast tumors” (J Med Chem, 1993).

Columns and labels:
[1] = Partition coefficient (logP); assay type: physicochemical; settings: octanol/water
Summary of the method: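 Octanol/water log P estimated from log k'w measured by reversed-phase HPLC (Minick method) on a C8 silica column.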

[2] = target: T1, Sex hormone-binding globulin (Homo sapiens) (UniProt P04278); assay: Relative binding affinity against sex steroid binding protein (SBP)
T1 sequence (whole entry): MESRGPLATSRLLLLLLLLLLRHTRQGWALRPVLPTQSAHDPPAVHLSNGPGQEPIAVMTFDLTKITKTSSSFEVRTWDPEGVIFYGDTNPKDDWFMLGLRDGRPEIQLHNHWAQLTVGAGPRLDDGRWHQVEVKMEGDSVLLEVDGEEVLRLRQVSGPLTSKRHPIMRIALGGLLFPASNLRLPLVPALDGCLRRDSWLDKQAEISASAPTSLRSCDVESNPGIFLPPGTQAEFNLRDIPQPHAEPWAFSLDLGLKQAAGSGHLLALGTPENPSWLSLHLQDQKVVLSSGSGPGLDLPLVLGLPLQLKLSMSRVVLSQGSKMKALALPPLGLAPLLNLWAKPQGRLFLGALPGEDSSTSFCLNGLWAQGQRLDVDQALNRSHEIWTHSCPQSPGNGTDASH

[3] = target: T2, Estrogen receptor (Rattus norvegicus) (UniProt P06211+Q62986)
[4] = target: T2, Estrogen receptor (Rattus norvegicus); remark: listed apart in the source
[5] = target: T3, Alpha-fetoprotein (Rattus norvegicus) (UniProt P02773); assay: Relative binding affinity for Alphafetoprotein
T3 sequence (whole entry): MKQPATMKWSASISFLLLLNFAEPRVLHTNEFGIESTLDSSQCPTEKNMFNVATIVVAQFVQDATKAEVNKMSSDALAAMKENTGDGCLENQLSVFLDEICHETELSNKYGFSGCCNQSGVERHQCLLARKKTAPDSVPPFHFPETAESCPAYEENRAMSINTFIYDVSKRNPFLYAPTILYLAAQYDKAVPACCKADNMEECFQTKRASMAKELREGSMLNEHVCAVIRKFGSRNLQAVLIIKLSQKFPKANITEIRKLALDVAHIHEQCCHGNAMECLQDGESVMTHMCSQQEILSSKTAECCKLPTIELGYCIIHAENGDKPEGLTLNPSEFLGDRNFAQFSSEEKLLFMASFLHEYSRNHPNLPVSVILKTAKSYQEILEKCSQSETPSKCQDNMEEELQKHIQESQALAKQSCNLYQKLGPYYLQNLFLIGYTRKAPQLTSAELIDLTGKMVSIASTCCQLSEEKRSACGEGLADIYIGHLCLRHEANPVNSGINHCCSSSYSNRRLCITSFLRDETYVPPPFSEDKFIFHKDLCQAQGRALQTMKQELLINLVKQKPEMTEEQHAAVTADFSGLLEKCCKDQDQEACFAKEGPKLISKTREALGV

Row | SMILES | logP [1] | relative binding affinity (RBA) [2] | BSI [3] | NSB [4] | relative binding affinity (RBA) [5]
1 | C#C[C@]1(O)CC[C@H]2[C@@H]3CCc4cc(O)ccc4[C@H]3C(CC)C[C@@]21C (stereo partly specified) | 4.28 | 41.2 | 331 | 2.86 | 0.347
2 | CO[C@H]1C[C@]2(C)[C@@H](O)CC[C@H]2[C@@H]2CCc3cc(O)ccc3[C@H]21 | 2.72 | 1.72 | 151 | 0.57 | 0.26
3 | C#C[C@]1(O)CC[C@H]2[C@@H]3CCc4cc(O)ccc4[C@H]3CC[C@@]21C [ETHINYL ESTRADIOL] | 3.42 | 1.81 |  |  | 3.51
4 | C[C@]12CC[C@@H]3c4ccc(O)cc4CC[C@H]3[C@@H]1CC[C@@H]2O [ESTRADIOL] | 3.26 | 100 |  |  | 100
